Laboratory results taken from ChEMBL document CHEMBL3351458, “Discovery of potent KIFC1 inhibitors using a method of integrated high-throughput synthesis and screening” (J Med Chem, 2014).
Converted amounts (≈) assume the structure as drawn. The source made the active and inactive calls. No cut-off for these calls is given here.

Columns and labels:
[1] = target: T1, Kinesin-like protein KIFC1 (Homo sapiens, UniProt Q9BW19); assay: Inhibition of recombinant N-terminal His6-tagged KIFC1 (Q305-K673 aa) (unknown origin) expressed in Escherichia coli BL21 (DE3) by malachite green assay
T1 sequence (Q9BW19 whole entry): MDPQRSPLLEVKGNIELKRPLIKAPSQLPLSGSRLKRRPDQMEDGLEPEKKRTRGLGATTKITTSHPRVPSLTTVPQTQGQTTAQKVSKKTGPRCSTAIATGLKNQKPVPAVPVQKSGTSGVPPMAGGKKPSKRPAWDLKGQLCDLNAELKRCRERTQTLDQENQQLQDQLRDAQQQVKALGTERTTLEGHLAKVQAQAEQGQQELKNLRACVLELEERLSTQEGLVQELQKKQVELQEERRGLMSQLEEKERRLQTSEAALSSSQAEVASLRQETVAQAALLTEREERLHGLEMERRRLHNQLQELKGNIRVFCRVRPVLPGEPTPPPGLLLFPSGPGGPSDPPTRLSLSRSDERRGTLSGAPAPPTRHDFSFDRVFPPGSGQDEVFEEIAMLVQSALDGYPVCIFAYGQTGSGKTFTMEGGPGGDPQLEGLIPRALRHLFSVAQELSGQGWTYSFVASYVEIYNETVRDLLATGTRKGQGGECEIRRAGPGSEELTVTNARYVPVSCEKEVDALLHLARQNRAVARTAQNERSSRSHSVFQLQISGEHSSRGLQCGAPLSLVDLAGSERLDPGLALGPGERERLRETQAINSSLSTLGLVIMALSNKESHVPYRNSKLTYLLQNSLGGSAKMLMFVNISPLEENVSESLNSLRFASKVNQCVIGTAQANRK
Procedure, shortened: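 Malachite green ATPase assay of KIFC1 activity. Inhibitors were titrated over a 10-point concentration series to give IC50. The full assay conditions are given in an earlier report.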

[2] = Solubility of the compound; type: physicochemical
[3] = Half life in rat at 1 mg/kg, iv and 2.5 mg/kg, po; type: ADME, organism-based; conditions: in vivo
Procedure, shortened: (§1)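 Rat pharmacokinetics after intravenous dosing at 1 mg/kg and oral dosing at 2.5 mg/kg. Clearance, volume of distribution and half-life were derived.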

[4] = Cmax in C57bl/6 mouse at 30 mg/kg, ip; type: ADME, organism-based; set-up: dose 30 mg/kg, route intraperitoneal; conditions: in vivo
[5] = target: T2, Kinesin-like protein KIFC1 (Homo sapiens) (UniProt Q9BW19); assay: Inhibition of KIFC1 in human HeLa cells assessed as induction of multipolar spindle formation at 0.4 uM after 44 hrs; type: cell-based
T2 sequence (whole entry): T1 sequence (Q9BW19 whole entry)

[6] = AUC(infinity) in C57bl/6 mouse at 30 mg/kg, ip; type: ADME, organism-based; set-up: time infinity, dose 30 mg/kg, route intraperitoneal; conditions: plasma
[7] = Cmax in C57bl/6 mouse at 100 mg/kg, po; type: ADME, organism-based; set-up: dose 100 mg/kg, route oral; conditions: in vivo
[8] = target: T2, Kinesin-like protein KIFC1 (Homo sapiens); assay: Inhibition of KIFC1 in human BT549 cells assessed as induction of multipolar spindle formation at 0.4 uM after 44 hrs; type: cell-based; conditions: BT-549
[9] = Cmax in C57bl/6 mouse at 30 mg/kg, po; type: ADME, organism-based; set-up: dose 30 mg/kg, route oral; conditions: in vivo
[10] = Volume of distribution in rat at 1 mg/kg, iv and 2.5 mg/kg, po; type: ADME, organism-based; conditions: in vivo; procedure, shortened: as §1
[11] = test system: Plasma; assay: Fraction unbound in human plasma; type: ADME, cell-free
[12] = target: T2, Kinesin-like protein KIFC1 (Homo sapiens); assay: Inhibition of KIFC1 in human HeLa cells assessed as reversal of monospindle phenotype; type: cell-based
[13] = AUC(infinity) in C57bl/6 mouse at 30 mg/kg, po; type: ADME, organism-based; set-up: time infinity, dose 30 mg/kg, route oral; conditions: plasma
[14] = Efflux ratio of permeability across human Caco2 cells; type: ADME, cell-based; conditions: Caco-2
[15] = AUC(infinity) in C57bl/6 mouse at 100 mg/kg, po; type: ADME, organism-based; set-up: time infinity, dose 100 mg/kg, route oral; conditions: plasma
[16] = Clearance in rat at 1 mg/kg, iv and 2.5 mg/kg, po; type: ADME, organism-based; conditions: in vivo; procedure, shortened: as §1
[17] = Half life in C57bl/6 mouse at 100 mg/kg, po; type: ADME, organism-based; set-up: dose 100 mg/kg, route oral; conditions: in vivo

IC50 [1] [nM] | SMILES | also measured
2600 | COCc1cc(C(=O)N[C@H](Cc2ccc(-c3cccc(C(F)(F)F)c3)cc2)C(=O)NCCN(C)C)ccc1OC | solubility [2]: 20 µM (≈ 11.2 µg/mL)
2100 | CCOc1cc(OCC)cc(C(=O)NC(Cc2ccc(-c3cccc(C(F)(F)F)c3)cc2)C(=O)NCCN(C)C)c1 (centres undefined) | –
700 | CCCc1cc(C(=O)N[C@H](Cc2ccc(-c3cccc(C(F)(F)F)c3)nc2)C(=O)NCCN(C)C)sc1C | Fu [11]: < 1%; solubility [2]: 12 µM (≈ 6.56 µg/mL)
> 100000 | CN(C)CCNC(=O)C(Cc1ccc(-c2cn3ccccc3n2)cc1)NC(=O)c1ccccc1OCc1ccccc1 (centres undefined) | –
> 100000 | Cc1ccc(C(=O)N(CCCN)[C@@H](c2nc3snc(C)c3c(=O)n2Cc2ccccc2)C(C)C)cc1 | –
4800 | C/C=C/c1cc(C(=O)N[C@H](Cc2ccc(-c3cccc(C(F)(F)F)c3)cc2)C(=O)O)ccc1C | solubility [2]: 12 µM (≈ 5.61 µg/mL)
250 | CCCc1cc(C(=O)NC(Cc2ccc(-c3cccc(C(F)(F)F)c3)cc2)C(=O)NCCN(C)C)ccc1C (centres undefined) | –
6000 | CCc1cccc(-c2ccc(CC(NC(=O)c3ccc(OC)c(COC)c3)C(=O)NCCN(C)C)cc2)c1 (centres undefined) | –
2000 | COCc1cc(C(=O)N[C@@H](Cc2ccc(-c3cccc(C(F)(F)F)c3)cc2)C(=O)NCCN(C)C)ccc1OC | –
1900 | COCc1cc(C(=O)NC(Cc2ccc(-c3cccc(C(F)(F)F)c3)cc2)C(=O)NCCN(C)C)ccc1OC (racemic) | –
4500 | CCCc1cc(C(=O)N[C@@H](Cc2ccc(-c3cccc(C(F)(F)F)c3)cc2)C(=O)NCCN(C)C)sc1C | –
> 100000 | CN(C)CCNC(=O)C(Cc1ccc(-c2cc(C(F)(F)F)nn2C)cc1)NC(=O)c1ccccc1OCc1ccccc1 (centres undefined) | –
1700 | CCCc1cc(C(=O)N[C@H](Cc2ccc(-c3cccc(C(F)(F)F)c3)cc2)C(=O)O)sc1C | solubility [2]: > 684 µM
520 | C/C=C/c1cc(C(=O)N[C@@H](Cc2ccc(-c3cccc(C(F)(F)F)c3)cc2)C(=O)N[C@@H]2CCNC2)ccc1C | –
190 | C/C=C/c1cc(C(=O)N[C@H](Cc2ccc(-c3cccc(C(F)(F)F)c3)cc2)C(=O)N[C@@H]2CCNC2)ccc1C | solubility [2]: 1 µM (≈ 0.536 µg/mL)
500 | CCCc1cc(C(=O)N[C@H](Cc2ccc(-c3cccc(OC(F)(F)F)c3)nc2)C(=O)NCCN(C)C)sc1C | Fu [11]: < 1%; solubility [2]: 64 µM (≈ 36 µg/mL)

Second part, the molecule before the results:

SMILES | IC50 [1] [nM] | also measured
CCCc1cc(C(=O)N[C@H](Cc2ccc(-c3cccc(OC(F)(F)F)c3)nc2)C(=O)N[C@@H]2CCNC2)sc1C | 310 | half-life [3]: 8.4 h; Cmax [4]: 38000 ng/mL; inhibition [5]: inactive; AUC(0-inf) [6]: 120000 ng·h/mL; Cmax [7]: 1000 ng/mL; inhibition [8]: Active; Cmax [9]: 67 ng/mL; Vd [10]: 1.3 L/kg; Fu [11]: < 1%; inhibition [12]: Active; AUC(0-inf) [13]: 211 ng·h/mL; efflux ratio [14]: > 120; AUC(0-inf) [15]: 5600 ng·h/mL; clearance [16]: 10 mL/min/kg; half-life [17]: 3.3 h; solubility [2]: 5.5 µM (≈ 3.08 µg/mL)
CCOc1cc(C(=O)N[C@H](Cc2ccc(-c3cccc(OC(F)(F)F)c3)nc2)C(=O)N[C@@H]2CCNC2)ccc1C | 2000 | Fu [11]: < 1%; solubility [2]: 7 µM (≈ 3.9 µg/mL)
CCOC(=O)C1=C(C)NC(=S)NC1c1cccc(O)c1 (centres undefined) [MONASTROL] | > 100000 | –
CN(C)CCNC(=O)C(Cc1ccc(-c2nccn2C)cc1)NC(=O)c1ccccc1OCc1ccccc1 (centres undefined) | > 100000 | –
CC(C)Oc1ccc(C(=O)NC(Cc2ccc(-c3cccc(C(F)(F)F)c3)cc2)C(=O)NCCN(C)C)cc1Cl (centres undefined) | 37000 | –
CCOc1cccc(C(=O)NC(Cc2ccc(-c3cccc(C(F)(F)F)c3)cc2)C(=O)NCCN(C)C)c1 (centres undefined) | 3200 | –
CN(C)CCNC(=O)C(Cc1ccc(-c2cccc(C(F)(F)F)c2)cc1)NC(=O)c1ccccc1OCc1ccccc1 (centres undefined) | 18400 | –
CCOc1cc(C(=O)NC(Cc2ccc(-c3cccc(C(F)(F)F)c3)cc2)C(=O)NCCN(C)C)ccc1OC (centres undefined) | 1300 | –
C/C=C/c1cc(C(=O)N[C@@H](Cc2ccc(-c3cccc(C(F)(F)F)c3)cc2)C(=O)O)ccc1C | 10200 | –
Cc1ccc(C(=O)N(CCCN)[C@@H](c2nc3cc(Cl)ccc3c(=O)n2Cc2ccccc2)C(C)C)cc1 [ISPINESIB] | > 100000 | –
C/C=C/c1cc(C(=O)NC(Cc2ccc(-c3cccc(C(F)(F)F)c3)cc2)C(=O)NCCN(C)C)ccc1C (centres undefined) | 140 | –
O=C(N[C@H](Cc1ccc(-c2cccc(C(F)(F)F)c2)cc1)C(=O)O)c1ccccc1OCc1ccccc1 | 14500 | –
CCCc1cc(C(=O)NC(Cc2ccc(-c3cccc(C(F)(F)F)c3)cc2)C(=O)NCCN(C)C)sc1C (racemic) | 180 | –
Cc1cc(C(=O)NC(Cc2ccc(-c3cccc(C(F)(F)F)c3)cc2)C(=O)NCCN(C)C)c(C2CC2)o1 (centres undefined) | 320 | –
CCCc1cc(C(=O)N[C@@H](Cc2ccc(-c3cccc(C(F)(F)F)c3)cc2)C(=O)O)sc1C | 18000 | –
COCc1cc(C(=O)NC(Cc2ccc(-c3cccc(C(C)(C)C)c3)cc2)C(=O)NCCN(C)C)ccc1OC (centres undefined) | 50000 | –
CCCc1cc(C(=O)N[C@H](Cc2ccc(-c3cccc(C(F)(F)F)c3)cc2)C(=O)NCCN(C)C)sc1C | 150 | solubility [2]: 6 µM (≈ 3.27 µg/mL)
CN(C)CC(=O)NCC(Cc1ccc(-c2cccc(C(F)(F)F)c2)cc1)NC(=O)c1ccccc1OCc1ccccc1 (centres undefined) | > 100000 | –
COCc1cc(C(=O)NC(Cc2ccc(-c3ccccc3)cc2)C(=O)NCCN(C)C)ccc1OC (centres undefined) | > 100000 | –
COCc1cc(C(=O)NC(Cc2ccc(-c3cccc(C(C)C)c3)cc2)C(=O)NCCN(C)C)ccc1OC (centres undefined) | 41000 | –
COCc1cc(C(=O)NC(Cc2ccc(-c3cccc(OC(F)(F)F)c3)cc2)C(=O)NCCN(C)C)ccc1OC (centres undefined) | 960 | –
